From ChEMBL document CHEMBL1139853, “Anxiolytic effects of erythrinian alkaloids from Erythrina mulungu” (2007) come the findings set out here.

Activity calls are given as the source filed them. The calls are words filed in the database; no cut-off is given here.

Test [1] has as its system Mus musculus. The experiment in a line: Locomotor activity in Swiss mouse measured as number of crossings in the arena test at 3 mg/kg, po. Format: functional. In short, it runs like this:
(§1)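 Male Swiss mice (25-35 g, naive) given the test agent orally at 3-10 mg/kg as a saline suspension, 30 min before testing. Saline po served as vehicle; diazepam 2 mg/kg ip (saline + 2% Tween 80) was the reference. Arena locomotor test scoring crossings and rearings; mean ± SEM reported.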

Test [2] relates to Mus musculus. The experiment in a line: Locomotor activity in Swiss mouse measured as number of rearings in the arena test at 3 mg/kg, po. Format: functional. In short, it runs like this: as §1
The subject of test [3] is Mus musculus. The experiment in a line: Locomotor activity in Swiss mouse measured as number of crossings in the arena test at 10 mg/kg, po. Format: functional. In short, it runs like this: as §1
Test [4] relates to Mus musculus. The experiment in a line: Locomotor activity in Swiss mouse measured as number of rearings in the arena test at 10 mg/kg, po. Format: functional. In short, it runs like this:
as §1

Test [5] concerns Mus musculus. The experiment in a line: Antianxiolytic activity in Swiss mouse assessed as impairment of inhibitory avoidance task by elevated T-maze test at 3 mg/kg, po. Format: functional, organism-based. Also noted: dose 3 mg/kg. In short, it runs like this: (§2)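 Naive male Swiss mice (25-35 g) received alkaloid suspended in saline (NaCl 0.9%) orally (3-10 mg/kg range) 30 min before testing, with saline vehicle controls. Inhibitory avoidance latency to leave the enclosed arm was measured in an elevated T-maze (38.5 cm high; three 30 cm × 5 cm arms). Analysis was one-way ANOVA followed by Duncan's test.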

The subject of test [6] is Mus musculus. The experiment in a line: Antianxiolytic activity in Swiss mouse assessed as impairment of inhibitory avoidance task by elevated T-maze test at 10 mg/kg, po. Format: functional, organism-based. Also noted: dose 10 mg/kg. In short, it runs like this: as §2
In test [7] the test system is Mus musculus. The test is described as follows: Antianxiolytic activity in Swiss mouse assessed as effect on latency to leave the open arm by elevated T maze test at 10 mg/kg. Also noted: dose 10 mg/kg. The format is functional, organism-based. In short, it runs like this:
(§3)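 Male Swiss mice, 25-35 g, experimentally naive, group-housed 10 per cage on a 12 h light cycle at 23 ± 1 °C/55 ± 5% humidity. Test agent suspended in saline (NaCl 0.9%) and given orally (3-10 mg/kg) 30 min before the session; vehicle saline po; diazepam reference 2 mg/kg ip in saline + 2% Tween 80. Elevated T-maze 38.5 cm above the floor, three 30 cm × 5 cm arms. One-way ANOVA followed by Duncan's test.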

The test system of test [8] is Mus musculus. The test is described as follows: Antianxiolytic activity in Swiss mouse assessed as reduction of latency to leave the enclosed arm by elevated T maze test at 10 mg/kg, po. Format: functional, organism-based. Also noted: dose 10 mg/kg. In short, it runs like this:
as §3

The test system of test [9] is Mus musculus. The test is described as follows: Antianxiolytic activity in Swiss mouse assessed as reduction of latency to leave the enclosed arm by elevated T maze test at 3 mg/kg, po. The format is functional, organism-based. Also noted: dose 3 mg/kg. In short, it runs like this:
as §3

Test [10] has as its system Mus musculus. The experiment in a line: Antianxiolytic activity in Swiss mouse assessed as effect on latency to leave the open arm by elevated T maze test at 2 mg/kg, ip. The format is functional, organism-based. Also noted: dose 2 mg/kg. In short, it runs like this: (§4)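 Male Swiss mice (25-35 g, naive), group-housed on a 12 h light cycle. Diazepam was suspended in saline + 2% Tween 80 and given ip 30 min before the session. Elevated T-maze raised 38.5 cm above the floor, with three 30 cm × 5 cm arms; arm-exit latencies were recorded. Analysis was one-way ANOVA with Duncan's post hoc test.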

The test system of test [11] is Mus musculus. The test is described as follows: Antianxiolytic activity in Swiss mouse assessed as reduction of latency to leave the enclosed arm by elevated T maze test at 2 mg/kg, ip. The format is functional, organism-based. Also noted: dose 2 mg/kg. In short, it runs like this:
as §4

Consider `COc1cc2c(cc1OC)[C@]13C[C@@H](OC)C=CC1=CCN3C[C@H]2O`, for which the Activity with Mus musculus [1] is 135.3; in the test with Mus musculus [2], 29.6; in the test with Mus musculus [3], 159; with Mus musculus [4], 29.63. In addition, the result in the test with Mus musculus [5] and with Mus musculus [6] was Active.
For `COc1cc2c(cc1OC)[C@]13C[C@@H](O)C=CC1=CCN3C[C@H]2O`, the result in the test with Mus musculus [7] was inactive. Also, the Activity in the test on Mus musculus [1] is recorded as 158.5; in the test on Mus musculus [2] it was 27.7; in the test on Mus musculus [3] it was 126.56; with Mus musculus [4], 22.44. Also, in the test with Mus musculus [8], the result was Active.
For `COc1cc2c(cc1OC)[C@]13C[C@@H](O)C=CC1=CCN3CC2`, the Activity with Mus musculus [1] was 157.33; with Mus musculus [2], 37.07; in the test on Mus musculus [3], 157.93; in the test with Mus musculus [4], 31.71. Moreover, the result with Mus musculus [8] and with Mus musculus [9] was Active.
As to `CN1C(=O)CN=C(c2ccccc2)c2cc(Cl)ccc21`, in the test on Mus musculus [10], the result was inactive. In addition, the outcome in the test with Mus musculus [11], with Mus musculus [8], in the test with Mus musculus [5] and in the test with Mus musculus [6] was Active.
